Measured values published in ChEMBL document CHEMBL4041530, “Development of spiroguanidine-derived α7 neuronal nicotinic receptor partial agonists” (Bioorg Med Chem Lett, 2017).

Experiments:
[1] = molecular target: Neuronal acetylcholine receptor subunit alpha-7 (Rattus norvegicus) (UniProt Q05941); assay: Agonist activity at rat alpha7 nAChR expressed in HEK293 cells co-expressing human RIC-3 assessed as maximum peak current at 10 uM at holding potential of -90 mV by whole-cell voltage clamp electrophysiology method relative to acetylcholine; type: cell-based
Method in brief: (§1)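 Concentration-response patch-clamp electrophysiology in HEK-293 cells expressing rat α7 nAChR. EC50 is taken from response area. Efficacy is given as Ymax from both area and peak response.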

[2] = molecular target: Neuronal acetylcholine receptor subunit alpha-7 (Homo sapiens, UniProt P36544); assay: Agonist activity at alpha7 nAChR (unknown origin) expressed in HEK293 cells assessed as increase in calcium influx by Fluo-4-AM dye based FLIPR assay; type: cell-based
Method in brief: (§2)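 Ca2+-based fluorescence imaging plate reader screen, run as two assays: α7 nAChR agonism and 5-HT3A receptor antagonism. Number of determinations recorded per value.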

[3] = molecular target: Neuronal acetylcholine receptor subunit alpha-7 (Rattus norvegicus, UniProt Q05941); assay: Agonist activity at rat alpha7 nAChR expressed in HEK293 cells co-expressing human RIC-3 assessed as area under current curve at holding potential of -90 mV by whole-cell voltage clamp electrophysiology method; type: cell-based; method in brief: as §1
[4] = molecular target: T1, 5-hydroxytryptamine receptor 3A (Homo sapiens, UniProt P46098); assay: Antagonist activity at 5-HT3A receptor (unknown origin) assessed as decrease in calcium influx by Fluo-4-AM dye based FLIPR assay; method in brief: as §2
T1 sequence (P46098 whole entry): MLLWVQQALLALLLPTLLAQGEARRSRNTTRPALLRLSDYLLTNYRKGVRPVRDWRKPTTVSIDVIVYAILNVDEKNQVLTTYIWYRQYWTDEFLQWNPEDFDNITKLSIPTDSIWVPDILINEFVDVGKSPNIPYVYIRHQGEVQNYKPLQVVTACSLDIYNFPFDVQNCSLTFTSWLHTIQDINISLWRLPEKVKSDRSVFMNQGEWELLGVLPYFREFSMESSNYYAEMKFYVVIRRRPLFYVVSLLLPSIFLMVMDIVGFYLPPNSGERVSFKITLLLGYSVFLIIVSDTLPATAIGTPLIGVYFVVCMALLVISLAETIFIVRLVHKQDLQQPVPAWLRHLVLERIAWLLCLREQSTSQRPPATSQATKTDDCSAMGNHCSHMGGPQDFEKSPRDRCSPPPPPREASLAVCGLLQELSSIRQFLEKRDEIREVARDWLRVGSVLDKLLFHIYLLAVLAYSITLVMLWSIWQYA

[5] = molecular target: Neuronal acetylcholine receptor subunit alpha-7 (Rattus norvegicus) (UniProt Q05941); assay: Agonist activity at rat alpha7 nAChR expressed in HEK293 cells co-expressing human RIC-3 assessed as area under current curve at 10 uM at holding potential of -90 mV by whole-cell voltage clamp electrophysiology method relative to acetylcholine; type: cell-based; method in brief: as §1
[6] = species: Homo sapiens; assay: Selectivity ratio of IC50 for 5-HT3A receptor (unknown origin) to EC50 for alpha7 nAChR (unknown origin) expressed in HEK293 cells; type: cell-based
Method in brief: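 Selectivity ratio calculated as 5-HT3A IC50 (FLIPR Ca2+ antagonist assay) divided by α7 EC50 (FLIPR Ca2+ agonist assay).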

[7] = system: Rattus norvegicus; assay: In vivo agonist activity at alpha7 nAChR in Wistar rat assessed as induction of Arc gene expression in medial prefrontal cortex at 1 mg/kg, sc after 2 hrs by qPCR method relative to control; type: functional
Method in brief: (§3)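 Rats dosed sc (0.3–10 mg/kg; vehicle 2 mL/kg sc) and c-fos and Arc expression measured in medial prefrontal cortex. Values are normalized to vehicle, mean ± SEM, N = 8. Comparison with vehicle by Dunnett's multiple comparison test (adjusted p). β2-microglobulin served as endogenous control. Plasma and brain/plasma levels were sampled at 3 and 10 mg/kg.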

[8] = Plasma concentration in Wistar rat at 3 mg/kg, sc after 2 hrs; type: ADME, organism-based
Method in brief: (§4)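 Plasma concentration and brain/plasma ratio measured at 3 and 10 mg/kg sc, in the same rats used for the prefrontal c-fos/Arc expression study.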

[9] = system: Rattus norvegicus; assay: In vivo agonist activity at alpha7 nAChR in Wistar rat assessed as induction of c-fos gene expression in medial prefrontal cortex at 0.3 mg/kg, sc after 2 hrs by qPCR method relative to control; type: functional; method in brief: as §3
[10] = Ratio of drug uptake in Wistar rat brain to plasma at 10 mg/kg, sc after 2 hrs; type: ADME, organism-based; settings: read-out: BPR; method in brief: as §4
[11] = Ratio of drug uptake in Wistar rat brain to plasma at 3 mg/kg, sc after 2 hrs; type: ADME, organism-based; settings: read-out: BPR; method in brief: as §4
[12] = Ratio of drug uptake in Wistar rat brain to plasma at 0.3 mg/kg, sc after 2 hrs; type: ADME, organism-based; settings: read-out: BPR
[13] = Ratio of drug uptake in Wistar rat brain to plasma at 1 mg/kg, sc after 2 hrs; type: ADME, organism-based; settings: read-out: BPR
[14] = system: Rattus norvegicus; assay: In vivo agonist activity at alpha7 nAChR in Wistar rat assessed as induction of Arc gene expression in medial prefrontal cortex at 3 mg/kg, sc after 2 hrs by qPCR method relative to control; type: functional; method in brief: as §3
[15] = Drug uptake in Wistar rat brain at 0.3 mg/kg, sc after 2 hrs; type: ADME, organism-based; settings: read-out: Drug uptake
[16] = Plasma concentration in Wistar rat at 1 mg/kg, sc after 2 hrs; type: ADME, organism-based
[17] = system: Rattus norvegicus; assay: In vivo agonist activity at alpha7 nAChR in Wistar rat assessed as induction of c-fos gene expression in medial prefrontal cortex at 1 mg/kg, sc after 2 hrs by qPCR method relative to control; type: functional; method in brief: as §3
[18] = Plasma concentration in Wistar rat at 0.3 mg/kg, sc after 2 hrs; type: ADME, organism-based
[19] = system: Rattus norvegicus; assay: In vivo agonist activity at alpha7 nAChR in Wistar rat assessed as induction of Arc gene expression in medial prefrontal cortex at 10 mg/kg, sc after 2 hrs by qPCR method relative to control; type: functional
Method in brief: (§5)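 Rats dosed sc at 0.3–10 mg/kg, or with vehicle at 2 mL/kg sc. Medial prefrontal cortex was assayed for c-fos and Arc expression, normalized to vehicle, with β2-microglobulin as the endogenous control. Data are mean ± SEM, N = 8. Dunnett's multiple comparison test against vehicle gave adjusted p values.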

[20] = Drug uptake in Wistar rat brain at 1 mg/kg, sc after 2 hrs; type: ADME, organism-based; settings: read-out: Drug uptake
[21] = Drug uptake in Wistar rat brain at 10 mg/kg, sc after 2 hrs; type: ADME, organism-based; settings: read-out: Drug uptake
[22] = system: Rattus norvegicus; assay: In vivo agonist activity at alpha7 nAChR in Wistar rat assessed as induction of c-fos gene expression in medial prefrontal cortex at 3 mg/kg, sc after 2 hrs by qPCR method relative to control; type: functional; method in brief: as §3
[23] = Drug uptake in Wistar rat brain at 3 mg/kg, sc after 2 hrs; type: ADME, organism-based; settings: read-out: Drug uptake
[24] = system: Rattus norvegicus; assay: Effect on beta2-microglobulin gene expression in Wistar rat medial prefrontal cortex at 0.3 to 10 mg/kg, sc after 2 hrs by qPCR method; type: ADME, organism-based; settings: in vivo; method in brief: as §5
[25] = Plasma concentration in Wistar rat at 10 mg/kg, sc after 2 hrs; type: ADME, organism-based; method in brief: as §4
[26] = system: Rattus norvegicus; assay: In vivo agonist activity at alpha7 nAChR in Wistar rat assessed as induction of Arc gene expression in medial prefrontal cortex at 0.3 mg/kg, sc after 2 hrs by qPCR method relative to control; type: functional; method in brief: as §3
[27] = molecular target: Neuronal acetylcholine receptor subunit alpha-7 (Rattus norvegicus) (UniProt Q05941); assay: Displacement of [125I]Tyr54-alpha-Bungarotoxin from rat alpha7 nAChR expressed in HEK293 cell membranes co-expressing human RIC-3 after 2 hrs by gamma counting method
[28] = system: Rattus norvegicus; assay: In vivo agonist activity at alpha7 nAChR in Wistar rat assessed as induction of c-fos gene expression in medial prefrontal cortex at 10 mg/kg, sc after 2 hrs by qPCR method relative to control; type: functional; method in brief: as §5
[29] = system: Rattus norvegicus; assay: Effect on beta2-microglobulin gene expression in Wistar rat medial prefrontal cortex at 10 mg/kg, sc after 2 hrs by qPCR method; type: ADME, organism-based; settings: in vivo; method in brief: as §5

Neuronal acetylcholine receptor subunit alpha-7 (Rattus norvegicus), sequence (Q05941 whole entry): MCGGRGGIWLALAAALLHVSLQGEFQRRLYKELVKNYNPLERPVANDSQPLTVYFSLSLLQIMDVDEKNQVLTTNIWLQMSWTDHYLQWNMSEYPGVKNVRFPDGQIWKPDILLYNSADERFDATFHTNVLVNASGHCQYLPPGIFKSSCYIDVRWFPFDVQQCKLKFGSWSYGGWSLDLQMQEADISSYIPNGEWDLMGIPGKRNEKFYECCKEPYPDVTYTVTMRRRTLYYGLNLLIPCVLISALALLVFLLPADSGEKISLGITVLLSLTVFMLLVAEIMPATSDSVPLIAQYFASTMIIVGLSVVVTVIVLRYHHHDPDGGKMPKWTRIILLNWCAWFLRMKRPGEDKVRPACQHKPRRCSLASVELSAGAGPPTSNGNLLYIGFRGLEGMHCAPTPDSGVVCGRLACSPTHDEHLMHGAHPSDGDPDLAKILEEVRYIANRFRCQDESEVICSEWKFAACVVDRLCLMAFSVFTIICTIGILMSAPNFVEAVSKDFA
Neuronal acetylcholine receptor subunit alpha-7 (Rattus norvegicus, UniProt Q05941), sequence (Q05941 whole entry): as above
Neuronal acetylcholine receptor subunit alpha-7 (Homo sapiens, UniProt P36544), sequence (P36544 whole entry): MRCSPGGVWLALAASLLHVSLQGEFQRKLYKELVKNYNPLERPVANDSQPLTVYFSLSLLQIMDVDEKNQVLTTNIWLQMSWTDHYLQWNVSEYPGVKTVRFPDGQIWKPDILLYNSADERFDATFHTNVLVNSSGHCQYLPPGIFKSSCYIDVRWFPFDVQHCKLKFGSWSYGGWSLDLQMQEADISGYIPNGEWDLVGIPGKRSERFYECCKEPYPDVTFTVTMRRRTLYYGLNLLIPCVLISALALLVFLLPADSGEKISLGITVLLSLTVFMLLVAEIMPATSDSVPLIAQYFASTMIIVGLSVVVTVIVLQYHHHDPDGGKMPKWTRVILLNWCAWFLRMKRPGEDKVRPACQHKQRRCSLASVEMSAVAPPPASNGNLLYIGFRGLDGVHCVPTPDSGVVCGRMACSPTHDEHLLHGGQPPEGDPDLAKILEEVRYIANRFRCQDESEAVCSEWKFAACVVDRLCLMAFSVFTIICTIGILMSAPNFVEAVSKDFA

## CN1C(Nc2nc3ccccc3s2)=NCC12CN1CCC2CC1 (configuration not stated)
[1]
  Emax: 25%
[2]
  EC50: 170 nM
[3]
  EC50: 1200 nM
[4]
  IC50: 43 nM
[5]
  Emax: 67%
[6]
  Ratio IC50/EC50: 0.25

## Clc1ccc2c(NC3=NCC4(CN5CCC4CC5)N3)ncnn12 (configuration not stated)
[2]
  EC50: 62 nM
[4]
  IC50: 38000 nM
[6]
  Ratio IC50/EC50: 610

## c1ccc2sc(NC3=NCC4(CN5CCC4CC5)N3)nc2c1 (configuration not stated)
[7]
  fold change (FC): 1
[1]
  Emax: 29%
[8]
  concentration at 2 h: 130 to 131 nM
[9]
  fold change (FC): 1.5
[10]
  Kp at 2 h: 4.1
[11]
  Kp at 2 h: 4
[12]
  Kp at 2 h: 4.8
[13]
  Kp at 2 h: 4.3
[14]
  fold change (FC): 1.5
[15]
  concentration at 2 h: 58 nM
[16]
  concentration at 2 h: 43 nM
[17]
  fold change (FC): 1.1
[2]
  EC50: 26 nM
[18]
  concentration at 2 h: 12 nM
[19]
  fold change (FC): 2.7
[3]
  EC50: 200 nM
[4]
  IC50: 26 nM
[20]
  concentration at 2 h: 184 nM
[5]
  Emax: 78%
[6]
  Ratio IC50/EC50: 1
[21]
  concentration at 2 h: 1920 nM
[22]
  fold change (FC): 1.7
[23]
  concentration at 2 h: 524 nM
[24]
  Activity: Non-Toxic
[25]
  concentration at 2 h: 460 to 463 nM
[26]
  fold change (FC): 1.2
[27]
  INH: 240 nM
[28]
  fold change (FC): 1.9

## Clc1cccc2sc(NC3=NCC4(CN5CCC4CC5)N3)nc12 (racemic)
[2]
  EC50: 120 nM
[4]
  IC50: 38 nM
[6]
  Ratio IC50/EC50: 0.32

## COc1cc(NC2=NCC3(CN4CCC3CC4)N2)ncn1 (racemic)
[2]
  EC50: 1300 nM
[4]
  IC50: > 100000 nM
[6]
  Ratio IC50/EC50: > 77

## Clc1ccc2nc(NC3=NCC4(CN5CCC4CC5)N3)sc2n1 (racemic)
[2]
  EC50: 56 nM
[4]
  IC50: 32000 nM
[6]
  Ratio IC50/EC50: 570

## CCN1C(Nc2nc3ccc(OC)cc3s2)=NCC12CN1CCC2CC1 (racemic)
[2]
  EC50: > 10000 nM
[4]
  IC50: > 12000 nM
[6]
  Ratio IC50/EC50: > 1

## c1ccc2nc(NC3=NCC4(CN5CCC4CC5)N3)cnc2c1 (racemic)
[2]
  EC50: 490 nM
[4]
  IC50: 1400 nM
[6]
  Ratio IC50/EC50: 2.9

## c1cn(-c2cc(NC3=NCC4(CN5CCC4CC5)N3)ncn2)cn1 (racemic)
[2]
  EC50: 140 nM
[4]
  IC50: 6400 nM
[6]
  Ratio IC50/EC50: 460

## Clc1cnc(NC2=NCC3(CN4CCC3CC4)N2)nc1 (racemic)
[1]
  Emax: 11%
[2]
  EC50: 290 nM
[3]
  EC50: 1100 nM
[4]
  IC50: 620 nM
[5]
  Emax: 44%
[6]
  Ratio IC50/EC50: 2.1

## Clc1ccc(NC2=NCC3(CN4CCC3CC4)N2)nc1 (racemic)
[2]
  EC50: 1200 nM
[4]
  IC50: 860 nM
[6]
  Ratio IC50/EC50: 0.72

## CN1C(Nc2nc3ccc(Cl)nc3s2)=NCC12CN1CCC2CC1 (racemic)
[2]
  EC50: 550 nM
[4]
  IC50: 13000 nM
[6]
  Ratio IC50/EC50: 24

## COc1ccc2sc(NC3=NCC4(CN5CCC4CC5)N3)nc2c1 (racemic)
[2]
  EC50: 750 nM
[4]
  IC50: 51 nM
[6]
  Ratio IC50/EC50: 0.068

## Cc1ccc2nc(NC3=NCC4(CN5CCC4CC5)N3)oc2c1 (racemic)
[1]
  Emax: 16%
[2]
  EC50: 35 nM
[3]
  EC50: 500 nM
[4]
  IC50: 7400 nM
[5]
  Emax: 58%
[6]
  Ratio IC50/EC50: 210 to 250

## COc1ccc2nc(NC3=NCC4(CN5CCC4CC5)N3)sc2c1 (racemic)
[2]
  EC50: 880 nM
[4]
  IC50: 32000 nM
[6]
  Ratio IC50/EC50: 36

## Clc1cnc(NC2=NCC3(CN4CCC3CC4)N2)cn1 (racemic)
[2]
  EC50: 990 nM
[4]
  IC50: 5600 nM
[6]
  Ratio IC50/EC50: 5.7

## c1ccc2c(NC3=NCC4(CN5CCC4CC5)N3)ncnc2c1 (racemic)
[2]
  EC50: 530 nM
[4]
  IC50: 14500 nM
[6]
  Ratio IC50/EC50: 27

## c1ccc2oc(NC3=NCC4(CN5CCC4CC5)N3)nc2c1 (racemic)
[2]
  EC50: 53 nM
[4]
  IC50: 26 nM
[6]
  Ratio IC50/EC50: 0.49

## Clc1ccc2nc(NC3=NCC4(CN5CCC4CC5)N3)sc2c1 (racemic)
[1]
  Emax: 5%
[2]
  EC50: 150 nM
[3]
  EC50: 1200 nM
[4]
  IC50: 18000 nM
[5]
  Emax: 33%
[6]
  Ratio IC50/EC50: 120

## O=C(Oc1ccc(Br)cc1)N1CCN2CCC1CC2 [SSR180711]
[19]
  fold change (FC): 3.9
[29]
  Activity: Non-Toxic
[28]
  fold change (FC): 2.4
